What was measured:
[1] = system: Leishmania tropica; assay: Percentage of growth inhibition of multidrug resistance Leishmania tropica Lines at 1 uM.; format: functional
Summary of the method: (§1)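 Log-phase MDR promastigotes were plated at 3 × 10⁵ cells/well in RPMI 1640-modified medium with 20% FBS and 150 µM DNM. Sesquiterpenes (DMSO stocks diluted in medium) were added and cells kept 72 h at 28 °C. MTT was added for 4 h, formazan dissolved in 20% SDS and A540 read. Growth inhibition is relative to DNM-treated controls without modulator.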

[2] = system: Leishmania tropica; assay: Percentage of growth inhibition of wild type Leishmania tropica lines at 3 uM; Value ranges from 0 to 6%; format: functional
Summary of the method: (§2)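 Intrinsic toxicity on the wild-type L. tropica LRC clone, with no DNM present. Log-phase promastigotes were plated at 3 × 10⁵ cells/well in RPMI 1640-modified medium with 20% FBS, with sesquiterpene diluted from DMSO stocks, for 72 h at 28 °C. MTT was added for 4 h, then 20% SDS, and A540 read. Percent growth inhibition is taken against untreated control absorbance.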

[3] = system: Leishmania tropica; assay: Percentage of growth inhibition of multidrug resistance Leishmania tropica Lines at 7 uM; Value ranges from 0 to 6%; format: functional; summary of the method: as §1
[4] = system: Leishmania tropica; assay: Percentage of growth inhibition of multidrug resistance Leishmania tropica Lines at 3 uM.; format: functional; summary of the method: as §1
[5] = system: Leishmania tropica; assay: (§3) Percentage of growth inhibition of wild type Leishmania tropica lines at 15 uM; format: functional; summary of the method: as §2
[6] = system: Leishmania tropica; assay: Percentage of growth inhibition of wild type Leishmania tropica lines at 7 uM; Value ranges from 0 to 6%; format: functional; summary of the method: as §2
[7] = system: Leishmania tropica; assay: Percent growth inhibition of wild type Leishmania tropica at 1 uM; format: functional; summary of the method: as §2
[8] = system: Leishmania tropica; assay: Percentage of growth inhibition of multidrug resistance Leishmania tropica Lines at 15 uM; format: functional; summary of the method: as §1
[9] = system: Leishmania tropica; assay: Ratio of IC50 of the multidrug resistance Leishmania tropica Line to that of IC50 of the wild type line at 15 uM; format: functional
Summary of the method: (§4)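 Resistance index is the DNM IC50 in the MDR L. tropica line divided by the DNM IC50 in the wild-type line. MDR IC50s were obtained with sesquiterpene at 7 or 15 µM. Growth was read by 72 h MTT assay at 28 °C. Data are from three independent experiments.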

[10] = system: Leishmania tropica; assay: Concentration required to inhibit the growth of multidrug resistance Leishmania tropica Line in the presence of DNM at 15 uM; format: functional, organism-based
[11] = system: Leishmania tropica; assay: Percentage of growth inhibition of multidrug resistance Leishmania tropica Lines at 1 uM; format: functional; summary of the method: as §1
[12] = system: Leishmania tropica; assay: Concentration required to inhibit the growth of multidrug resistance Leishmania tropica Line in the presence of DNM at 7 uM; format: functional, organism-based
[13] = system: Leishmania tropica; assay: Percentage of growth inhibition of multidrug resistance Leishmania tropica Lines at 3 uM; format: functional; summary of the method: as §1
[14] = system: Leishmania tropica; assay: Ratio of IC50 of the multidrug resistance Leishmania tropica Line to that of IC50 of the wild type line at 7 uM; format: functional; summary of the method: as §4
[15] = system: Leishmania tropica; assay: Percentage of growth inhibition of wild type Leishmania tropica Lines at 7 uM.; format: functional; summary of the method: as §2
[16] = system: Leishmania tropica; assay: Percentage of growth inhibition of multidrug resistance Leishmania tropica Lines at 7 uM.; format: functional; summary of the method: as §1
[17] = system: Leishmania tropica; assay: as §3; format: functional; remark: listed apart in the source
Summary of the method: (§5)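 WT L. tropica LRC-strain promastigotes (log phase, RPMI 1640-modified medium + 20% heat-inactivated FBS, 28 °C) seeded at 3 × 10⁵ cells/well and exposed without DNM to sesquiterpenes diluted from DMSO stocks. After 72 h at 28 °C, MTT (5 mg/mL in PBS) was added for 4 h, formazan dissolved in 20% SDS, A540 read. Growth inhibition (%) calculated relative to untreated control absorbance.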

[18] = system: Leishmania tropica; assay: Percentage of growth inhibition of wild type Leishmania tropica Lines at 3 uM.; format: functional; summary of the method: as §2
[19] = system: Leishmania tropica; assay: Percentage of growth inhibition of wild type Leishmania tropica Lines at 7 uM; format: functional; summary of the method: as §5
[20] = system: Leishmania tropica; assay: Percentage of growth inhibition of multidrug resistance Leishmania tropica Lines at 15 uM; Value ranges from 0 to 6%; format: functional; summary of the method: as §1
[21] = system: Leishmania tropica; assay: Percentage of growth inhibition of wild type Leishmania tropica Lines at 3 uM; format: functional; summary of the method: as §5

Row | Structure (SMILES) | inhibition at 1 µM [1] | inhibition at 7 µM [3] | inhibition at 3 µM [4] | inhibition at 15 µM [5] | inhibition at 1 µM [7] | inhibition at 15 µM [8] | RI [9] | IC50 [10] | inhibition at 1 µM [11] | IC50 [12] | inhibition at 3 µM [13] | RI [14] | inhibition at 7 µM [15] | inhibition at 7 µM [16] | inhibition at 15 µM [17] | inhibition at 3 µM [18] | other results
1 | COc1ccc(C(=O)O[C@@H]2C3C[C@H](OC(=O)c4ccco4)[C@]4(C)[C@@H](OC(C)=O)[C@@H](OC(=O)c5ccccc5)C[C@](C)(O)C24OC3(C)C)cc1 (stereo partly drawn) | < 6% | 6% | 6% | < 6% | < 6% | 11.8% |  |  |  |  |  |  |  |  |  |  | inhibition at 3 µM [2]: 6%; inhibition at 7 µM [6]: 6%
2 | CC(=O)OC[C@]12[C@@H](OC(=O)c3ccco3)CC3[C@@H](OC(=O)c4ccco4)C1(OC3(C)C)[C@@](C)(O)C[C@H](OC(C)=O)[C@@H]2OC(C)=O (stereo partly drawn) |  |  |  |  | < 6% | 94.3% | 2.9 | 11 µM | 25.7% | 33.3 µM | 79.6% | 8.7 | < 6% | 89.5% | 7.2% | < 6% | 
3 | CC(=O)O[C@H]1C[C@](C)(O)C23OC(C)(C)C(C[C@H](OC(=O)c4ccco4)[C@]2(C)[C@H]1OC(C)=O)[C@H]3OC(=O)c1ccco1 (stereo partly drawn) |  |  |  |  | < 6% | 94.4% | 2.3 | 9 µM | 24.5% | 30 µM | 83.5% | 7.8 |  | 90.9% | 15.2% | < 6% | inhibition at 7 µM [19]: 9.7%
4 | CC(=O)OC[C@@]12[C@@H](OC(C)=O)[C@@H](OC(C)=O)[C@@H]3OC(=O)[C@H](C)[C@@H](C)c4ncccc4C(=O)OC[C@@]4(C)OC1([C@H](OC(C)=O)C4[C@H](OC(C)=O)[C@@H]2OC(C)=O)[C@@]3(C)O | < 6% | 6% | < 6% | < 6% | < 6% |  |  |  |  |  |  |  | < 6% |  |  | < 6% | inhibition at 15 µM [20]: 6%
5 | CC(=O)O[C@H]1[C@@H](OC(=O)c2ccccc2)C[C@](C)(O)C23OC(C)(C)C(C[C@H](OC(=O)c4ccco4)[C@]12C)[C@H]3OC(=O)c1ccc([N+](=O)[O-])cc1 (stereo partly drawn) |  |  |  |  | < 6% | 51.1% |  |  | 6.4% |  | 13.5% |  |  | 26.4% | 10.8% |  | inhibition at 3 µM [2]: 6%; inhibition at 7 µM [6]: 6%
6 | CC(=O)O[C@@H]1C2C[C@H](OC(=O)c3ccco3)[C@]3(C)[C@@H](OC(C)=O)[C@@H](OC(=O)c4ccco4)C[C@](C)(O)C13OC2(C)C (stereo partly drawn) | < 6% | 6% | 6% | < 6% | < 6% |  |  |  |  |  |  |  | < 6% |  |  | < 6% | inhibition at 15 µM [20]: 6%
7 | CC(=O)OC[C@]12[C@@H](OC(=O)c3ccccc3)CC3[C@@H](OC(=O)c4ccccc4)C1(OC3(C)C)[C@@](C)(O)C[C@H](OC(C)=O)[C@@H]2OC(C)=O (stereo partly drawn) |  |  |  |  | < 6% | 90.9% | 5.2 | 20 µM | 18% | 39 µM | 77.5% | 10.2 |  | 89.9% | 15.2% |  | inhibition at 3 µM [21]: 6.9%; inhibition at 7 µM [19]: 11%
